Measurements as given in ChEMBL document CHEMBL3352165 (Eur J Med Chem, 2014).

What was measured:
[1] = target: T1, Epidermal growth factor receptor (Homo sapiens, UniProt P00533); details: A-431, 0.001 to 1 uM
[2] = cells; details: Homo sapiens, Calu-3, 72 h
[3] = tested on: BT-474; assay: Induction of apoptosis in human BT474 cells at 0.01 uM incubated for 12 hrs by propidium iodide staining based flow cytometry (reference value: 1%); format: functional
[4] = tested on: Mus musculus; assay: Toxicity in human Calu3 cells xenografted BALB/cA mouse assessed as body weight loss at 200 mg/kg, po measured every other day for 21 days; format: organism-based, Calu-3; parameters: dose 200 mg/kg, route oral; details: in vivo, 504 h
In short: (§1)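 Female BALB/cA nude mice, 6–7 weeks old, implanted s.c. on the mid-right flank with 2×10^6 Calu-3 cells in 0.2 ml PBS. At 60–150 mm³ tumour volume, mice randomised into six per treatment group (twelve vehicle controls). Oral dosing in 0.5% CMC aqueous solution with 0.1% Tween-80. Body weight recorded every other day for 21 d.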

[5] = AUC (0 to 24 hrs) in Beagle dog at 240 mg/kg, po dosed for 14 days by LC/MS/MS method; format: ADME, organism-based, Canis lupus familiaris; parameters: time < 24 hr, dose 240 mg/kg, route oral; details: plasma
In short: (§2)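 Beagle dogs (n = 6) dosed by oral gavage at 240 mg/kg daily for 14 consecutive days. Blood taken predose and at 0.25–24 h on days 1 and 14, plasma stored at −20 °C, analysed by validated LC/MS/MS. Half-life and AUC by model-independent methods; Cmax and MRT read from concentration–time data.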

[6] = Cmax in Beagle dog at 240 mg/kg, po dosed for 14 days by LC/MS/MS method; format: ADME, organism-based, Canis lupus familiaris; parameters: dose 240 mg/kg, route oral; details: in vivo
In short: as §2

[7] = Tmax in Beagle dog at 240 mg/kg, po administered as single dose measured after 0.25 to 24 hrs post dose by LC/MS/MS method; format: ADME, organism-based, Canis lupus familiaris; parameters: dose 240 mg/kg, route oral; details: in vivo
In short: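 Beagle dogs (n = 6), single oral gavage dose of 240 mg/kg. Plasma levels measured by validated LC/MS/MS. Tmax read directly from the concentration-time data.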

[8] = tested on: BT-474; assay: Induction of cell cycle arrest in human BT474 cells assessed as accumulation at S phase at 10 uM incubated for 12 hrs by propidium iodide staining based flow cytometry (reference value: 19%); format: functional
[9] = tested on: BT-474; assay: Induction of cell cycle arrest in human BT474 cells assessed as accumulation at G1 phase at 0.001 uM incubated for 12 hrs by propidium iodide staining based flow cytometry (reference value: 67%); format: functional
[10] = tested on: BT-474; assay: Induction of cell cycle arrest in human BT474 cells assessed as accumulation at G1 phase at 1 uM incubated for 12 hrs by propidium iodide staining based flow cytometry (reference value: 67%); format: functional
[11] = Mean residence time in Beagle dog at 240 mg/kg, po administered as single dose measured after 0.25 to 24 hrs post dose by LC/MS/MS method; format: ADME, organism-based, Canis lupus familiaris; parameters: dose 240 mg/kg, route oral; details: in vivo
In short: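 Single oral gavage of 240 mg/kg to beagle dogs (n = 6). Blood sampled at 0.25–24 h, kept on ice, centrifuged within 1 h (1000 × g, 4 °C, 15 min), plasma stored at −20 °C. Drug quantified by validated LC/MS/MS. AUC0–24 from non-compartmental analysis; Cmax and MRT taken directly from concentration–time data.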

[12] = Mean residence time in Beagle dog at 240 mg/kg, po dosed for 14 days by LC/MS/MS method; format: ADME, organism-based, Canis lupus familiaris; parameters: dose 240 mg/kg, route oral; details: in vivo
In short: as §2

[13] = tested on: BT-474; assay: Induction of cell cycle arrest in human BT474 cells assessed as accumulation at G2/M phase at 0.01 uM incubated for 12 hrs by propidium iodide staining based flow cytometry (reference value: 14%); format: functional
[14] = tested on: BT-474; assay: Induction of cell cycle arrest in human BT474 cells assessed as accumulation at G1 phase at 0.1 uM incubated for 12 hrs by propidium iodide staining based flow cytometry (reference value: 67%); format: functional
[15] = tested on: BT-474; assay: Induction of cell cycle arrest in human BT474 cells assessed as accumulation at G2/M phase at 0.1 uM incubated for 12 hrs by propidium iodide staining based flow cytometry (reference value: 14%); format: functional
[16] = target: T1, Epidermal growth factor receptor; details: A-431, 0.001 to 10 uM
[17] = tested on: BT-474; assay: Induction of cell cycle arrest in human BT474 cells assessed as accumulation at S phase at 0.01 uM incubated for 12 hrs by propidium iodide staining based flow cytometry (reference value: 19%); format: functional
[18] = tested on: Mus musculus; assay: Toxicity in human Calu3 cells xenografted BALB/cA mouse assessed as body weight loss at 100 mg/kg, po measured every other day for 21 days; format: organism-based, Calu-3; parameters: dose 100 mg/kg, route oral; details: in vivo, 504 h
In short: as §1

[19] = tested on: BT-474; assay: Induction of cell cycle arrest in human BT474 cells assessed as accumulation at G1 phase at 10 uM incubated for 12 hrs by propidium iodide staining based flow cytometry (reference value: 67%); format: functional
[20] = tested on: MDA-MB-453; assay: cells; details: Homo sapiens, MDA-MB-453, 72 h
[21] = target: T1, Epidermal growth factor receptor; details: A-431, 0.001 to 1 uM; remark: listed apart in the source
[22] = tested on: BT-474; assay: Induction of apoptosis in human BT474 cells at 0.001 uM incubated for 12 hrs by propidium iodide staining based flow cytometry (reference value: 1%); format: functional
[23] = target: Mast/stem cell growth factor receptor Kit (Homo sapiens, UniProt P10721); assay: Inhibition of c-KIT (unknown origin) by ELISA method
In short: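 Phosphotyrosine ELISA with purified kinase (20 ng) and 5 µM ATP in buffer (50 mM HEPES pH 7.4, 20 mM MgCl2, 0.1 mM MnCl2, 0.2 mM Na3VO4, 1 mM DTT), 1 h at 37 °C, DMSO ≤1%. Detection by PY99 antibody, then HRP anti-mouse IgG with o-phenylenediamine, A490. IC50 by Logit from at least three independent tests.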

[24] = Antitumor activity against human Calu3 cells xenografted in BALB/cA mouse assessed as tumor growth inhibition at 200 mg/kg, po; format: functional; details: Calu-3, read-out: TGI
In short: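 Female BALB/cA nude mice, 6–7 weeks old, implanted s.c. on midright side with 2×10^6 Calu-3 cells in 0.2 ml PBS. Grouped at 60–150 mm³ tumour volume (6 per treated group, 12 vehicle). Oral dosing in 0.5% CMC with 0.1% Tween-80. Caliper volume = L×W²×0.5; inhibition = (1 − T/C)×100% on relative tumour volume; weight tracked for 21 d.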

[25] = tested on: BT-474; assay: Induction of cell cycle arrest in human BT474 cells assessed as accumulation at G1 phase at 0.01 uM incubated for 12 hrs by propidium iodide staining based flow cytometry (reference value: 67%); format: functional
[26] = tested on: MCF7; assay: Cytotoxicity against human MCF7 cells assessed as inhibition of cell growth after 72 hrs by sulforhodamine B assay; format: functional, cell-based; details: MCF7, 72 h
In short: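 Cells grown in RPMI-1640 with 5% FBS and plated at 5.0×10^4/ml. Next day exposed to 0.5–5000 ng/ml for 3 days. Survival read by sulforhodamine B staining. IC50 taken from growth curves; mean of at least three determinations.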

[27] = Elimination half life in Beagle dog at 240 mg/kg, po dosed for 14 days by LC/MS/MS method; format: ADME, organism-based, Canis lupus familiaris; parameters: dose 240 mg/kg, route oral; details: in vivo, read-out: beta t1/2 (converted)
In short: as §2

T1 sequence (P00533 whole entry): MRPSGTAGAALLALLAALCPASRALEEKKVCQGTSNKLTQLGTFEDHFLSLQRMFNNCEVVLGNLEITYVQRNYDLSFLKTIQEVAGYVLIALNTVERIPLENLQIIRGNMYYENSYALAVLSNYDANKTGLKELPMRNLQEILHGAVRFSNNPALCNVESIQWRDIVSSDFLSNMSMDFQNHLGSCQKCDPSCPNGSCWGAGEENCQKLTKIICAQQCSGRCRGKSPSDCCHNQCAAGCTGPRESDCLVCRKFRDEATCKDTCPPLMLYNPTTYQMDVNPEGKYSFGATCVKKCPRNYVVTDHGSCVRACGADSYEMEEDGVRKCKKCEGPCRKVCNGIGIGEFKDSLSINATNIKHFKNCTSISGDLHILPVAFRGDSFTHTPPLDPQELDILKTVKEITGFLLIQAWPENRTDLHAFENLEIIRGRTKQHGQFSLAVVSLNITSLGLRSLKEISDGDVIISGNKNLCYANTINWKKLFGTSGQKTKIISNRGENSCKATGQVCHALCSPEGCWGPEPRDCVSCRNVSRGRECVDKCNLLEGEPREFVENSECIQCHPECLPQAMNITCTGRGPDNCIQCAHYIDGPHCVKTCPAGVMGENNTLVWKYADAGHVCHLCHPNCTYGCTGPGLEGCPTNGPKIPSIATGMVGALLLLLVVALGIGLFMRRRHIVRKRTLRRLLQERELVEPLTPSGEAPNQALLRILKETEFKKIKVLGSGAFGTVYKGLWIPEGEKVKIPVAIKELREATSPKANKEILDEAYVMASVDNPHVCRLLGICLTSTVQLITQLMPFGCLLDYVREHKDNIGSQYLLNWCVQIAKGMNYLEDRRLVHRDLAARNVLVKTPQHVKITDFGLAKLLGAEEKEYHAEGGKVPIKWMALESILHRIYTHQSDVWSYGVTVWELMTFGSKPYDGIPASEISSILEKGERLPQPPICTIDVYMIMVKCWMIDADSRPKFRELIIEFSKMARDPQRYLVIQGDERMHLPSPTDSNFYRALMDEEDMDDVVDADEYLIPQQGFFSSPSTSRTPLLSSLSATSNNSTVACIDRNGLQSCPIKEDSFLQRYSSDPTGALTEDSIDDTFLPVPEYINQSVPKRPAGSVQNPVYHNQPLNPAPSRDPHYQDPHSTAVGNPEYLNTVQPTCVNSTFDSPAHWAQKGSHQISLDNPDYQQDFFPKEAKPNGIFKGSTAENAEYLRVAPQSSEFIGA
Chain of Mast/stem cell growth factor receptor Kit (P10721 whole entry): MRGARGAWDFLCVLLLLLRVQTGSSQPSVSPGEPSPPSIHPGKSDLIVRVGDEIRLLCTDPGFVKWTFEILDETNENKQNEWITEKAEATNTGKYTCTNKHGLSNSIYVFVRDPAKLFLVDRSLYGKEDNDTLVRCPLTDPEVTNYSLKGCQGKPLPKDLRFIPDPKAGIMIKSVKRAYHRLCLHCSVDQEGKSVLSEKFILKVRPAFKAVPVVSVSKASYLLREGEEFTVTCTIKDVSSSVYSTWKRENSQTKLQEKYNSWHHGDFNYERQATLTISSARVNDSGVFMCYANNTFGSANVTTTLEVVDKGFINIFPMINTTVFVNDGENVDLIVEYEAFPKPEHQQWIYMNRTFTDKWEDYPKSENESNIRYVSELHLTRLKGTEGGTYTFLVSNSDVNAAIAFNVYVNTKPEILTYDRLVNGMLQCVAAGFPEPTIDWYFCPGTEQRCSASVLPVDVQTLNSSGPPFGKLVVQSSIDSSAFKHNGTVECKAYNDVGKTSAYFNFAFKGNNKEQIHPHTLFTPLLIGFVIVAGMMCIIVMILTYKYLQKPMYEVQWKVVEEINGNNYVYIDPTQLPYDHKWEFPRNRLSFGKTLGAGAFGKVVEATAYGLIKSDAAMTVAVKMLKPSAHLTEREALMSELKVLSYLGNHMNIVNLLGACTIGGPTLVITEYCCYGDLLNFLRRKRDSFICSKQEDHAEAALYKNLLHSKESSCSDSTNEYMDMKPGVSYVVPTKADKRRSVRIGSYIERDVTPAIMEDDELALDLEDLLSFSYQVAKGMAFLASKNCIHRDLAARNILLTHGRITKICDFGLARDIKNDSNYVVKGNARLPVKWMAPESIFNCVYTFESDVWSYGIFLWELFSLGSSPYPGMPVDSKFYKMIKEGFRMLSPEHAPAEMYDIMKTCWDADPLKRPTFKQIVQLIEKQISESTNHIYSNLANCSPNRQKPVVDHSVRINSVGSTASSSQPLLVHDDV

With `CN(C)[C@H](CS(C)(=O)=O)c1ccc(-c2ccc3ncnc(Nc4ccc(OCc5cccc(F)c5)c(Cl)c4)c3c2)o1` the inhibition [1] was “Dose-dependent effect”, the IC50 [2] was 230 nM and the Activity [3] was 1%. The Activity [4] was “Non-toxic”, the AUC at 24 h [5] was 29800 ng·h/mL and the Cmax [6] was 2900 ng/mL. It also gave a Tmax [7] of 4 h, an Activity [8] of 8% and an Activity [9] of 70%. For the same compound, the Activity [10] was 82%, the MRT [11] was 6.1 h and the MRT [12] was 6.6 h. The Activity [13] was 14%, the Activity [14] was 84% and the Activity [15] was 11%. The inhibition [16] was “Dose-dependent effect”, the Activity [17] was 9% and the Activity [18] was “Non-toxic”. For the same compound, the Activity [19] was 80%, the IC50 [20] was 260 nM and the inhibition [21] was “Dose-dependent effect”. The Activity [22] was 1%, the IC50 [23] was greater than 200000 nM and the inhibition in vivo at 200 mg/kg [24] was 83%. For the same compound, the Activity [25] was 77%, the IC50 [26] was 5670 nM and the half-life [27] was 4.8 h.
